Test results published in ChEMBL document CHEMBL1154181 (J Med Chem, 2009).

What was measured:
Assay type in all cases: functional
Mus musculus [1] = test: Antinociceptive activity against radiant heat-induced nociception in po dosed CD1 mouse assessed as increase in tail withdrawal latency measured after 15 to 120 mins postdose by tail flick test in presence of 50 mg/kg, ip GABAB receptor antagonist CGP-35348 administered 30 mins before compound infusion
Procedure, shortened: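 Antagonist given ip 30 min before oral dosing (naloxone 1, mecamylamine 2, yohimbine 2, CGP 35348 50 mg/kg). Tail flick with radiant heat at the tail tip, cut-off 15 s; latencies at 15–120 min converted to %MPE. Peak-time quantal response (≥50% MPE); ED50 from at least four groups of six male CD-1 mice.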

Mus musculus [2] = test: Antinociceptive activity against radiant heat-induced nociception in CD1 mouse assessed as tail withdrawal latency at 1 mg/kg, po measured after 15 to 120 mins postdose by tail flick test
Procedure, shortened: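 Male CD-1 mice (25–30 g), dosed orally at 1 mg/kg. Tail flick: radiant heat focused 3–4 cm from the tail tip, cut-off 15 s at 15 V. Hot plate: 48.5 ± 0.1 °C, licking, paw jerk or jump, cut-off 60 s. Baseline is the mean of three readings 15 min apart. Latency followed to 120 min (tail) or 90 min (plate); data as %MPE.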

Mus musculus [3] = test: Ratio of compound ED50 to morphine ED50 for antinociceptive activity against radiant heat-induced nociception in icv dosed CD1 mouse
Procedure, shortened: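 Male CD-1 mice (25–30 g) given the compound or morphine hydrochloride into the right lateral ventricle. Tail flick used radiant heat focused 3–4 cm from the tail tip, with a 15 s cutoff, and latency was read at 15–120 min. %MPE was made quantal at peak time. ED50 came from at least four groups of six mice, and both ED50s were obtained the same way.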

C=Cc1c(C)nn(CCCN2CCN(c3ccc(C)cc3)CC2)c(=O)c1N
ED50 (Mus musculus [1]): 0.5 mg/kg | Activity (Mus musculus [2]): 30 min | Ratio ED50 (Mus musculus [3]): 3
